According to ChEMBL document CHEMBL3822400, “New structure-activity relationships of N-acetamide substituted pyrazolopyrimidines as pharmacological ligands of TSPO” (Bioorg Med Chem Lett, 2016):

Tests used:
[1] = Fraction unbound in human plasma after 4.5 hrs by rapid equilibrium dialysis method; assay type: ADME, cell-free
Outline: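 Equilibrium dialysis of plasma against buffer. After dialysis, the buffer and plasma fractions were extracted and analysed by standard LC-MS to quantify the compound.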

[2] = target: Translocator protein (Rattus norvegicus, UniProt P16257); experiment: Displacement of [3H]-PK11195 from TSPO in rat C6 cell lysate after 2 hrs by liquid scintillation counting; assay type: cell-free
Translocator protein, sequence (P16257 whole entry, looked up): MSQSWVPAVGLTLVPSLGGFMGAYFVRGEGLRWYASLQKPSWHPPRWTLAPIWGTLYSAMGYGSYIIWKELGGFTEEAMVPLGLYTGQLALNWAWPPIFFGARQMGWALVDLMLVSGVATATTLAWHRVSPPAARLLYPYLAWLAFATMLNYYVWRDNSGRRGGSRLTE

[3] = Lipophilicity, log P of the compound at pH 7.5 by HPLC method; assay type: physicochemical; conditions: buffer

| SMILES | Fu [1] [%] | Ki [2] [µM] | logP [3] |
| --- | --- | --- | --- |
| CCc1cc(CC)n2nc(-c3ccc(OC)cc3)c(CC(=O)N(CC)CC)c2n1 | 1.1 | – | – |
| CCc1cc(CC)n2nc(-c3ccc(OC)cc3)c(CC(=O)N(CC)c3ccccc3)c2n1 | 0.6 | 0.00028 | 3.27 |
| CCc1cc(CC)n2nc(-c3ccc(OC)cc3)c(CC(=O)N(C(C)CC)C(C)CC)c2n1 (stereo not drawn) | – | 0.0144 | 3.75 |
| CCc1cc(CC)n2nc(-c3ccc(OC)cc3)c(CC(=O)N(C)C)c2n1 | – | 0.0376 | 2.47 |
| CCc1cc(CC)n2nc(-c3ccc(OC)cc3)c(CC(=O)N(CC)C(C)(C)C)c2n1 | – | 0.0591 | 3.32 |
| CCCN(CCC)C(=O)Cc1c(-c2ccc(OC)cc2)nn2c(CC)cc(CC)nc12 | 0.7 | 0.00557 | 3.35 |
| CCc1cc(CC)n2nc(-c3ccc(OC)cc3)c(CC(=O)N3CCCCC3)c2n1 | – | 0.0492 | 2.96 |
| CCc1cc(CC)n2nc(-c3ccc(OC)cc3)c(CC(=O)N(C(C)C)C(C)C)c2n1 | – | 0.02 | 3.26 |
| CCc1cc(CC)n2nc(-c3ccc(OC)cc3)c(CC(=O)N(CC(C)C)CC(C)C)c2n1 | – | 0.0132 | 3.77 |
| CCCCCN(CCCCC)C(=O)Cc1c(-c2ccc(OC)cc2)nn2c(CC)cc(CC)nc12 | – | 0.00217 | 4.29 |
| CCCCN(CCCC)C(=O)Cc1c(-c2ccc(OC)cc2)nn2c(CC)cc(CC)nc12 | 0.3 | 0.00734 | 3.81 |
| CCCCCCN(CCCCCC)C(=O)Cc1c(-c2ccc(OC)cc2)nn2c(CC)cc(CC)nc12 | – | 0.0186 | 4.78 |
| CCc1cc(CC)n2nc(-c3ccc(OC)cc3)c(CC(=O)N3CCC3)c2n1 | – | 0.0878 | 2.58 |
| CCc1cc(CC)n2nc(-c3ccc(OC)cc3)c(CC(=O)N(C)C(C)(C)C)c2n1 | 1.3 | 0.0948 | 3.13 |
| CCc1cc(CC)n2nc(-c3ccc(OC)cc3)c(CC(=O)N(C)c3ccccc3)c2n1 | 1.1 | 0.00644 | 3.11 |
| CCc1cc(CC)n2nc(-c3ccc(OC)cc3)c(CC(=O)N3CCCC3)c2n1 | – | 0.127 | 2.72 |
| CCc1cc(CC)n2nc(-c3ccc(OC)cc3)c(CC(=O)N(Cc3ccccc3)Cc3ccccc3)c2n1 | – | 0.397 | 3.73 |
